pEC50: −log10 of the molar value. Calls of active or inactive are those of the source. The rule behind the calls is not given here.
How the values were obtained:
[1] = AUC (0 to 24 hrs) in CD-1 mouse plasma at 10 mg/kg/day, po administered via gavage and measured up to 24 hrs by LC/MS/MS analysis; format: ADME, organism-based; design: dose 10 mg/kg/day, time < 24 hr, route oral
[2] = Cytotoxicity against human Hep2 cells assessed as reduction in cell viability after 5 days by CCK-8 assay; format: cell-based; conditions: HEp-2 cells
Summary of the method: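 Uninfected HEp-2 cells (6000/well) were incubated 5 days with serially diluted compound. Viability was read by CCK-8, and CC50 is the concentration toxic to 50% of cells.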

[3] = Antiviral activity against Human respiratory syncytial virus A strain Long infected in human Hep2 cells assessed as reduction in virus induced cytopathic effect in presence of 40% FBS after 5 days by CCK-8 assay; format: functional, cell-based; conditions: HEp-2, 120 h
Summary of the method: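 RSV Long CPE assay with 40% FBS in place of the standard 10%. HEp-2 cells at 6000/well were infected next day at MOI 0.02 and kept 5 days with serially diluted compound. CCK-8 viability gave the 50% effective concentration.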

[4] = Oral bioavailability in Wistar-Han rat at 10 mg/kg administered as single dose via gavage and measured up to 24 hrs by LC/MS/MS analysis; format: ADME, organism-based; conditions: in vivo
Summary of the method: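 Male Wistar-Han rats, single dose, 2 mg/kg iv and 10 mg/kg po, run by standard procedures.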

Human orthopneumovirus = assay: Antiviral activity against Human respiratory syncytial virus A2 infected in human Hep2 cells assessed as reduction in virus induced cytopathic effect after 5 days by CCK-8 assay; format: functional, organism-based; conditions: A2, HEp-2, 120 h
Summary of the method: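 CPE protection assay in HEp-2 cells, 6000 per well, infected next day with RSV at MOI 0.02 to give about 90% cytopathic effect after 5 days. Serial compound dilutions were present during incubation. Cell viability was measured by CCK-8 at day 5 to give EC50.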

[5] = Antiviral activity against Human respiratory syncytial virus A 1177 clinical isolates infected in human Hep2 cells assessed as reduction in virus induced cytopathic effect in presence of 10% FBS after 5 days by CCK-8 assay; format: functional, cell-based; conditions: human respiratory syncytial virus, 1177, HEp-2, 120 h
Summary of the method: (§1)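 HEp-2 cells seeded at 6000/well and infected the next day at MOI 0.02, a dose that gives about 90% CPE by day 5. Serial compound dilutions were present throughout, in standard medium with 10% FBS. Viability was read by CCK-8 at day 5, and EC50 is the concentration that cuts CPE by 50%.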

[6] = Antiviral activity against Human respiratory syncytial virus B 821 clinical isolates infected in human Hep2 cells assessed as reduction in virus induced cytopathic effect in presence of 10% FBS after 5 days by CCK-8 assay; format: functional, cell-based; conditions: human respiratory syncytial virus, 821, HEp-2, 120 h; summary of the method: as §1
[7] = Antiviral activity against Human respiratory syncytial virus A strain Long infected in human Hep2 cells assessed as plaque reduction […] by chloro-1-naphthol staining-based assay; format: functional
Summary of the method: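 HEp-2 monolayers in 12-well plates got 0.5 ml of 200 PFU/ml RSV Long with or without serial compound dilutions. After 2 h they were overlaid with DMEM/F12, 4% FBS, 0.55% agarose plus compound and incubated 3 days. Cells were fixed in 4% paraformaldehyde for 6 h and immunostained with anti-RSV mAb (1:300), then HRP anti-mouse. Plaques were developed with 4-chloro-1-naphthol/H2O2 and counted.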

[8] = Half-life in CD-1 mouse lung at 10 mg/kg/day, po administered via gavage and measured up to 24 hrs by LC/MS/MS analysis; format: ADME, organism-based
[9] = Tmax in CD-1 mouse plasma at 10 mg/kg/day, po administered via gavage and measured up to 24 hrs by LC/MS/MS analysis; format: ADME, organism-based
[10] = Tmax in CD-1 mouse lung at 10 mg/kg/day, po administered via gavage and measured up to 24 hrs by LC/MS/MS analysis; format: ADME, organism-based
[11] = Cmax in CD-1 mouse plasma at 10 mg/kg/day, po administered via gavage and measured up to 24 hrs by LC/MS/MS analysis; format: ADME, organism-based; design: dose 10 mg/kg/day, route oral
[12] = Cmax in CD-1 mouse lung at 10 mg/kg/day, po administered via gavage and measured up to 24 hrs by LC/MS/MS analysis; format: ADME, organism-based; design: dose 10 mg/kg/day, route oral
[13] = system: Fusion glycoprotein F0 (Human respiratory syncytial virus A (strain A2)), P03420 [D486N]; assay: Inhibition of Human respiratory syncytial virus Fusion protein D486N mutant expressed in Hep2 cells as reduction in virus induced cytopathic effect by CCK-8 assay; format: cell-based
Summary of the method: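 HEp-2 cells were seeded at 6000/well and infected with plaque-purified RSV carrying the F-protein mutation (D486N or D489A) at MOI 0.04, with serially diluted compound. Viability was read by CCK-8 absorbance at 450 nm/650 nm, and EC50/EC90 were derived from protection against virus-induced cytopathic effect.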

[14] = Clearance in Sprague-Dawley rat at 2 mg/kg, iv or 10 mg/kg, po; format: ADME, organism-based; conditions: in vivo
Summary of the method: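 Rat single-dose PK: 2 mg/kg iv and 10 mg/kg po. Compound was given as a solution in 5% DMSO/40% PEG400/55% of 0.9% saline. Plasma CL, Vss, iv half-life, AUC and oral bioavailability were reported.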

[15] = AUC (0 to 24 hrs) in Beagle dog at 10 mg/kg, po; format: ADME, organism-based, Canis lupus familiaris; design: dose 10 mg/kg, time < 24 hr, route oral; conditions: in vivo
Summary of the method: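 Single-dose PK. Dog received 1 mg/kg iv or 10 mg/kg po, and cynomolgus monkey received 2 mg/kg iv or 10 mg/kg po. Both were given as a solution in 12.5% captisol in water. Plasma AUC was taken from the oral arm, with CL, Vss, iv T1/2 and F also derived.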

[16] = Oral bioavailability in CD-1 mouse at 50 mg/kg; format: ADME, organism-based; conditions: in vivo
Summary of the method: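 Single-dose PK in CD-1 mice: 5 mg/kg iv, 50 mg/kg po. Dosed as a solution in 5% DMSO, 40% PEG400, 55% of 0.9% NaCl. Plasma CL, Vss, iv T1/2, AUC and F were derived.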

[17] = Oral bioavailability in Beagle dog at 10 mg/kg; format: ADME, organism-based, Canis lupus familiaris; conditions: in vivo
Summary of the method: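 Beagle dog single-dose PK at 1 mg/kg iv and 10 mg/kg po, dosed as a solution in 12.5% captisol in water. Plasma clearance, Vss, iv T1/2, AUC and F were reported.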

[18] = Antiviral activity against Human respiratory syncytial virus A strain Long infected in BALB/c mouse assessed as log reduction in virus titer in lung at 12.5 mg/kg, po BID administered up to 8 hrs for 4 days relative to control; format: functional
Summary of the method: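 Six-week-old female BALB/c mice, housed specific-pathogen-free, were anesthetized intraperitoneally with ketamine/xylazine and given RSV Long strain intranasally (5×10^5 PFU in 100 µL). Oral dosing was twice daily (0 h and 8 h) for 4 days, 12 mice per group. Mice were then euthanized with CO₂ and lungs harvested for viral titer, compared with vehicle.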

Enterovirus = assay: Antiviral activity against Rhinovirus infected in human Hep2 cells assessed as reduction in virus induced cytopathic effect after 5 days by CCK-8 assay; format: functional, organism-based
[19] = system: Human parainfluenza virus 2; assay: Antiviral activity against Human parainfluenza virus 2 infected in human Hep2 cells assessed as reduction in virus induced cytopathic effect after 5 days by CCK-8 assay; format: functional, organism-based; conditions: Human orthorubulavirus 2

## Cc1ccc2nc(N3CCS(=O)(=O)c4ccccc4C3)nc(NCC3(N)COC3)c2c1 [ZIRESOVIR]
[1]
  AUC at 24 h: 8380 ng·h/mL
[2]
  CC50 at 120 h: > 100000 nM
[3]
  pEC50: 8.52
  EC90: 8 nM
[4]
  bioavailability: 32%
Human orthopneumovirus
  pEC50: 8.70
  EC90: 3 nM
[5]
  pEC50: 8.40
  EC90: 7 nM
[6]
  pEC50: 8.52
  EC90: 8 nM
[7]
  EC90: 10 nM
[8]
  half-life: 3.31 h
[9]
  Tmax: 0.25 h
[10]
  Tmax: 1 h
[11]
  Cmax: 5090 ng/mL
[12]
  Cmax: 22700 ng/mL
[13]
  EC90: > 10000 nM
[14]
  clearance: 58 mL/min/kg
[15]
  AUC(0-t) at 24 h: 1170 ng·h/mL
[16]
  bioavailability: 66%
[17]
  bioavailability: 26%
[18]
  FC: >1
Enterovirus
  Activity: inactive
[19]
  Activity: inactive
